Reference: ChEMBL document CHEMBL1125881, “Synthesis and hypocholesterolemic activity of 6,7-dihydro-4H-pyrazolo[1,5-a]pyrrolo[3,4-d]pyrimidine-5,8-diones, novel inhibitors of acylCoA:cholesterol O-acyltransferase” (J Med Chem, 1991)
“And” between values parts separate entries of the source, which are not always exact repeats. Equal entries are not always repeated.

Assays:
[1] = target: T1, Sterol O-acyltransferase 1 (Rattus norvegicus, UniProt O70536); assay: In vitro inhibition of Fu5AH acyl coenzyme A:cholesterol acyltransferase.
T1 sequence (O70536 whole entry): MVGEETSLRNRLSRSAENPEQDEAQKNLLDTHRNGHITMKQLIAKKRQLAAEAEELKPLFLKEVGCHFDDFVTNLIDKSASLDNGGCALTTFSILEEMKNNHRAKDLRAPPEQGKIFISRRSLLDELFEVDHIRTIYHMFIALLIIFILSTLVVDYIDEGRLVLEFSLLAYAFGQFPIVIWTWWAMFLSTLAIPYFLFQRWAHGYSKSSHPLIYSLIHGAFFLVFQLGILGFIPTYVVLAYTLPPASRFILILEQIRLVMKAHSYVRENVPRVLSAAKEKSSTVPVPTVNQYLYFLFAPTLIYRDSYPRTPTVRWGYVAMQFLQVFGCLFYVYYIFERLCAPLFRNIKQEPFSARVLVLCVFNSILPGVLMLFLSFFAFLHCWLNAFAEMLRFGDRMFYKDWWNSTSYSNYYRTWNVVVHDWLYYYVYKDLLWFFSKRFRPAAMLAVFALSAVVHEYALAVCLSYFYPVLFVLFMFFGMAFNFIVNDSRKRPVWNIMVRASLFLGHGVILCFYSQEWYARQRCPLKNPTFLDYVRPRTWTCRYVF

[2] = target: T2, Sterol O-acyltransferase 1 (Rattus norvegicus) (UniProt O70536); assay: Inhibition of Fu5AH Acyl coenzyme A:cholesterol acyltransferase at the concentration of 10 ug/mL
T2 sequence (whole entry): T1 sequence (O70536 whole entry)

Rattus norvegicus [3] = species on record: Rattus norvegicus; assay: (§1) Percent control of serum cholesterol in cholesterol; type: functional; parameters: concentration or dose not given beside the values
How it was run: (§2)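 Male Sprague-Dawley rats (100–110 g), groups of 10, fed synthetic diet with 1% cholesterol; compound mixed into diet to give the stated daily dose (mg/kg) for 7 days. Serum from jugular bleed under anesthesia; VLDL+LDL separated from HDL by PEG-8000 precipitation in glycine buffer pH 9; values expressed as % of cholesterol-fed control; one-way design, LSD comparison.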

Rattus norvegicus [4] = species on record: Rattus norvegicus; assay: as §1; type: functional; parameters: concentration or dose not given beside the values; how it was run: as §2; remark: listed apart in the source
Rattus norvegicus [5] = species on record: Rattus norvegicus; assay: as §1; type: functional; parameters: concentration or dose not given beside the values; how it was run: as §2; remark: listed apart in the source
Rattus norvegicus [6] = species on record: Rattus norvegicus; assay: (§3) The compound was tested for % control of serum cholesterol in cholesterol; type: functional; how it was run: as §2
Rattus norvegicus [7] = species on record: Rattus norvegicus; assay: as §3; type: functional; how it was run: as §2; remark: listed apart in the source
Rattus norvegicus [8] = species on record: Rattus norvegicus; assay: as §3; type: functional; how it was run: as §2; remark: listed apart in the source
Rattus norvegicus [9] = species on record: Rattus norvegicus; assay: as §3; type: functional; how it was run: as §2; remark: listed apart in the source
Rattus norvegicus [10] = species on record: Rattus norvegicus; assay: as §3; type: functional; how it was run: as §2; remark: listed apart in the source
Rattus norvegicus [11] = species on record: Rattus norvegicus; assay: as §3; type: functional; how it was run: as §2; remark: listed apart in the source

IC50 [1] [µM] | inhibition [2] [%] | Structure (SMILES) | Control (Rattus norvegicus [3]) [%] | Control (Rattus norvegicus [4]) | Control (Rattus norvegicus [5]) [%] | other results
10.5 | 90 | O=C1c2c(c(=O)n3nc(-c4ccccc4)cc3n2Cc2ccccc2)CN1Cc1ccccc1 | 92 | 105% | 113 | –
– | 18 | O=C1c2c(c(=O)n3nc(-c4ccccc4)cc3n2Cc2ccccc2)CN1c1ccccc1 | – | – | – | –
2.74 | 87 | O=C(Cn1c2c(c(=O)n3nc(-c4ccccc4)cc13)CN(C1CCCCC1)C2=O)c1cccc([N+](=O)[O-])c1 | 83 | 106% | 126 | –
6.4 | 85 | CC(C)CC(C)N1Cc2c(n(CC(=O)c3ccccc3)c3cc(-c4ccccc4)nn3c2=O)C1=O (stereo unspecified) | 89 | 72% | 57 | –
– | 21 | O=C1c2c(c(=O)n3ncc(-c4ccccc4)c3n2Cc2ccccc2)CN1C1CCCCC1 | – | – | – | –
11.5 | 65 | C=CCOc1ccc(-c2cc3n(Cc4ccccc4)c4c(c(=O)n3n2)CN(C2CCCCC2)C4=O)cc1 | 95 | 94% | 98 | –
6.67 | 79 | CC1CCCC(N2Cc3c(n(CC(=O)c4ccccc4)c4cc(-c5ccccc5)nn4c3=O)C2=O)C1C (stereo unspecified) | 122 | 89% | 59 | Control (Rattus norvegicus [6]): 83%; Control (Rattus norvegicus [7]): 86%; Control (Rattus norvegicus [8]): 105%; Control (Rattus norvegicus [9]): 109%; Control (Rattus norvegicus [10]): 62%; Control (Rattus norvegicus [11]): 70%
– | 25 | O=C1c2c(c(=O)n3nccc3n2Cc2ccccc2)CN1C1CCCCC1 | – | – | – | –
– | 75 | CCOc1ccc(-c2cc3n(Cc4ccccc4)c4c(c(=O)n3n2)CN(C2CCCCC2)C4=O)cc1 | 93 | 110% | 122 | –
– | 1 | CCCCCCCC/C=C\CCCCCCCCN1Cc2c(n(CC(=O)c3ccccc3)c3cc(-c4ccccc4)nn3c2=O)C1=O | 86 | 76% | 69 | –
13.7 | 78 | O=C(CCCn1c2c(c(=O)n3nc(-c4ccccc4)cc13)CN(C1CCCCC1)C2=O)c1ccccc1 | – | – | – | –
– | 55 | CC(C(=O)c1ccccc1)n1c2c(c(=O)n3nc(-c4ccccc4)cc13)CN(C1CCCCC1)C2=O (stereo unspecified) | – | – | – | –
– | 25 | COC(=O)Cn1c2c(c(=O)n3nc(-c4ccccc4)cc13)CN(C1CCCCC1)C2=O | 112 | 109% | 109 | –
– | 39 | CCCCCCCCCCCCN1Cc2c(n(CC(=O)c3ccccc3)c3cc(-c4ccccc4)nn3c2=O)C1=O | 92 | 91% | 85 | –
– | 52 | COc1ccc(C(=O)Cn2c3c(c(=O)n4nc(-c5ccccc5)cc24)CN(C2CCCCC2)C3=O)cc1 | – | – | – | –
– | 66 | O=C1c2c(c(=O)n3nc(-c4ccccc4)cc3n2CC(O)c2ccccc2)CN1C1CCCCC1 (stereo unspecified) | – | – | – | –
– | 2 | CCCCCCCCCCCCCCCCOc1ccc(C(=O)Cn2c3c(c(=O)n4nc(-c5ccccc5)cc24)CN(C2CCCCC2)C3=O)cc1 | – | – | – | –
– | 10 | COc1ccc(CN2Cc3c(n(CC(=O)c4ccccc4)c4cc(-c5ccccc5)nn4c3=O)C2=O)cc1 | – | – | – | –
– | 33 | O=C1c2c(c(=O)n3nc(-c4ccc(O)cc4)cc3n2Cc2ccccc2)CN1C1CCCCC1 | – | – | – | –
– | 12 | O=C1c2c(c(=O)n3nc(C4CCCCC4)cc3n2Cc2ccccc2)CN1C1CCCCC1 | 111 | 109% | 106 | –
5.16 | 88 | O=C(Cn1c2c(c(=O)n3nc(-c4ccccc4)cc13)CN(C1CCCCC1)C2=O)c1ccc(F)cc1 | 101 | 98% | 95 | –

IC50 [1] [µM] | inhibition [2] [%] | Structure (SMILES) | Control (Rattus norvegicus [3]) [%] | Control (Rattus norvegicus [4]) | Control (Rattus norvegicus [5]) [%] | other results
7.98 | 88 | O=C1c2c(c(=O)n3nc(-c4ccccc4)cc3n2Cc2ccccc2)CN1C1CCCCC1 | 97 | 104% | 110 | –
– | 13 | Cn1c2c(c(=O)n3nc(-c4ccccc4)cc13)CN(C1CCCCC1)C2=O | – | – | – | –
4.39 | 83 | O=C(Cn1c2c(c(=O)n3nc(-c4ccccc4)cc13)CN(C1CC3CCC1C3)C2=O)c1ccccc1 (stereo unspecified) | 90 | 75% | 63 | –
15.5 | 75 | O=C1c2c(c(=O)n3nc(-c4ccccc4)cc3n2C/C=C/c2ccccc2)CN1C1CCCCC1 | – | – | – | –
– | 39 | O=C(Cn1c2c(c(=O)n3nc(-c4ccccc4)cc13)CN(C1CCCCCCCCCCC1)C2=O)c1ccccc1 | 92 | 83% | 76 | –
3.64 | 92 | O=C(Cn1c2c(c(=O)n3nc(-c4ccccc4)cc13)CN(C1CCCCC1)C2=O)c1ccccc1 | 128 | 97% and 88% | 65 | Control (Rattus norvegicus [6]): 97%; Control (Rattus norvegicus [8]): 120%; Control (Rattus norvegicus [9]): 133%; Control (Rattus norvegicus [10]): 75%; Control (Rattus norvegicus [11]): 84%
– | 75 | CCCCCCN1Cc2c(n(CC(=O)c3ccccc3)c3cc(-c4ccccc4)nn3c2=O)C1=O | 98 | 89% | 86 | –
– | 28 | CCOC(=O)CCCn1c2c(c(=O)n3nc(-c4ccccc4)cc13)CN(C1CCCCC1)C2=O | – | – | – | –
– | 48 | CCCCCCn1c2c(c(=O)n3nc(-c4ccccc4)cc13)CN(C1CCCCC1)C2=O | – | – | – | –
8.77 | 97 | O=C1c2c(c(=O)n3nc(-c4ccccc4)cc3n2CC2CCCCC2)CN1C1CCCCC1 | 80 | 111% | 144 | –
– | 68 | O=C(Cn1c2c(c(=O)n3nc(-c4ccccc4)cc13)CN(C1CCCCCCC1)C2=O)c1ccccc1 | 100 | 83% | 67 | –
5.48 | 70 | O=C(Cn1c2c(c(=O)n3nc(-c4ccccc4)cc13)CN(Cc1ccccc1)C2=O)c1ccccc1 | 100 | 100% | 101 | –
8.86 | 80 | CC(C)(C)CC(C)(C)N1Cc2c(n(CC(=O)c3ccccc3)c3cc(-c4ccccc4)nn3c2=O)C1=O | 122 | 107% | 96 | –
22.9 | 55 | O=C1c2c(c(=O)n3nc(-c4ccccc4)cc3n2CSc2ccccc2)CN1C1CCCCC1 | – | – | – | –
– | 8 | CN1Cc2c(n(Cc3ccccc3)c3cc(-c4ccccc4)nn3c2=O)C1=O | – | – | – | –
– | 30 | CC(c1ccccc1)N1Cc2c(n(CC(=O)c3ccccc3)c3cc(-c4ccccc4)nn3c2=O)C1=O (stereo unspecified) | 92 | 91% | 90 | –
– | 19 | O=C(Cn1c2c(c(=O)n3nc(-c4ccccc4)cc13)CN(C1CCCCC1)C2=O)c1ccc2ccccc2c1 | – | – | – | –
– | 1 | COC(=O)c1ccc(C(=O)Cn2c3c(c(=O)n4nc(-c5ccccc5)cc24)CN(C2CCCCC2)C3=O)cc1 | 99 | 107% | 116 | –
– | 31 | O=C1c2c(c(=O)n3nc(-c4ccccc4)cc3n2CS(=O)(=O)c2ccccc2)CN1C1CCCCC1 | – | – | – | –
– | 23 | O=C1c2c(c(=O)n3nc(-c4ccccc4)cc3n2Cc2ccccc2)CN1C[C@H]1CC[C@H](O)CC1 | 90 | 108% | 128 | –
